Rows were chosen to be rich in hits. Some 3.7% of all compounds tested hit in one or more screens of this group.
RBBP9 inhibitor – human RBBP9 inhibitors, primary screen, biochemical, fluorescence polarization, FP-Rh probe, HTS; Serine hydrolase RBBP9 (Homo sapiens), O75884; recombinant RBBP9; inhibition, % at 7.94 µM; 220,000 tested, 0.2% active; AID 1515, 2009;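 active means inhibition above the campaign mean of all tested compounds plus 3 SD, cut at about 14% in these data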
Target sequence (O75884 whole entry, looked up): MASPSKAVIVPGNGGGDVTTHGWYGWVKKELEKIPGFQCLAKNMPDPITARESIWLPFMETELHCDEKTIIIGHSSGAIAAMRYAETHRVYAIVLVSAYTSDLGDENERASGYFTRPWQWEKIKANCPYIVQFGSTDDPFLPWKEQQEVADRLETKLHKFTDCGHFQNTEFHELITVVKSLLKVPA
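Measured by – fluorescence polarization · Test system – RBBP9 protein · Input – 2.5 µM RBBP9 dispensing solution, before mixing · Measure – percent inhibition from mP, scaled between DMSO and no-protein wells · Benchmarks – DMSO-treated enzyme wells and wells lacking RBBP9 · Times – preincubation 30 min plus labeling 45 min at 25 °C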
eIF4E 4G PPI – eIF4E–eIF4G protein interaction inhibitors, primary screen, biochemical, uHTS, TR-FRET, eIF4GI fragment; TR-FRET eIF4E-eIF4GI(517-606) binding, 2 h; inhibition, % at 21.7 µM; 220,000 tested, 0.37% active; AID 782, 2007
EBV gp42 block – Epstein-Barr virus gp42 inhibitors, primary screen, biochemical, uHTS, fluorescence polarization; Glycoprotein 42 (Epstein-Barr virus (strain AG876)), Q1HVG2; Fluorescence polarization binding assay, mP read-out; inhibition, % (tested at 21.74 µM); 220,000 tested, 0.42% active; AID 1085, 2008; in the data active means inhibition above about 50%
Target sequence (Q1HVG2 whole entry, looked up): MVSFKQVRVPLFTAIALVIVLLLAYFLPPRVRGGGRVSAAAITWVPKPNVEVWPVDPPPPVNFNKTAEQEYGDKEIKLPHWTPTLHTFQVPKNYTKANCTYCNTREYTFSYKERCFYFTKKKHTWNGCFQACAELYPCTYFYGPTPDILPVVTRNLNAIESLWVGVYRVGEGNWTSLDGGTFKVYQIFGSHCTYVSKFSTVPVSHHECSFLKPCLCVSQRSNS
WT yeast gro inh – growth inhibition of WT strain, primary screen, mitochondrial fusion inhibitor project, WT and mutant strains, chemical genetic. inhibition, % at 10 µM. mitochondrial fusion phenotypic screen. 190,000 tested, 2.1% active. AID 1362, 2008; in the data active means inhibition above about 58%; tested in S. cerevisiae
NCF1 inh – p47phox/p22phox peptide binding inhibitors, primary screen, biochemical, uHTS, NADPH oxidase regulatory subunit. fluorescence polarization, 2 h. 220,000 tested, 0.53% active. Neutrophil cytosol factor 1 (Homo sapiens), P14598. inhibition, % at 24.7 µM. AID 1274, 2008
14-3-3 Bad inh – inhibitors of 14-3-3 zeta/Bad binding, primary screen, biochemical, TR-FRET, bovine 14-3-3 zeta. inhibition, % at 21.7 µM. 220,000 tested, 0.71% active. AID 781, 2007. 14-3-3 protein zeta/delta (Bos taurus), P63103. TR-FRET 14-3-3zeta/Dy647-pBad peptide displacement, 1 h;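 active means inhibition above about 70%, limit read from the data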
Target sequence (P63103 whole entry, looked up): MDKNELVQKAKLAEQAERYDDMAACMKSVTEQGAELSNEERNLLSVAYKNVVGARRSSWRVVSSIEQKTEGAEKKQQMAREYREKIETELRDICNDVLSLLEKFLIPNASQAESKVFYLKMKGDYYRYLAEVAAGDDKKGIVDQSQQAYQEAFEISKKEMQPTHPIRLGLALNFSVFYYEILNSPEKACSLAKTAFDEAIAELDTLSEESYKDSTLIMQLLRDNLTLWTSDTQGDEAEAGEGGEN
Hits are given with their value.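 How the source made its calls, unless noted: active means inhibition above about 30% (limit read from the data); inactive means the rest.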

What do the screens show for `O=c1[nH]c2ccccc2c2nc(-c3cccc(S(=O)(=O)N4CCCC4)c3)nn12`?
RBBP9 inhibitor: inactive; eIF4E 4G PPI: inactive; EBV gp42 block: inactive; NCF1 inh: inactive; 14-3-3 Bad inh: inactive

Results for O=C(CNC(=S)N(Cc1ccccc1)Cc1ccccc1F)NCCc1ccccc1 ?
RBBP9 inhibitor: inactive; eIF4E 4G PPI: inactive; EBV gp42 block: inactive; WT yeast gro inh: 64; NCF1 inh: inactive; 14-3-3 Bad inh: inactive

What do the screens show for `Fc1cccc(NC(=S)NNc2c3ccccc3nc3ccccc23)c1`?
RBBP9 inhibitor: inactive; eIF4E 4G PPI: inactive; EBV gp42 block: inactive; WT yeast gro inh: 75.7; NCF1 inh: inactive; 14-3-3 Bad inh: inactive

What do the screens show for `Cc1cc(C)nc(SCc2ccc(C(=O)N/N=C/c3ccncc3)cc2)n1`?
RBBP9 inhibitor: inactive; eIF4E 4G PPI: inactive; EBV gp42 block: inactive; WT yeast gro inh: inactive; NCF1 inh: inactive; 14-3-3 Bad inh: inactive

What do the screens show for `COc1ccc(C(c2c(N)[nH]c(=S)[nH]c2=O)c2c(N)[nH]c(=S)[nH]c2=O)cc1`?
RBBP9 inhibitor: inactive; eIF4E 4G PPI: inactive; EBV gp42 block: inactive; NCF1 inh: inactive; 14-3-3 Bad inh: inactive

Results for Cc1c(C(=O)Nc2ccccc2)sc2nc[nH]c(=O)c12 ?
RBBP9 inhibitor: inactive; eIF4E 4G PPI: inactive; EBV gp42 block: inactive; WT yeast gro inh: inactive; NCF1 inh: inactive; 14-3-3 Bad inh: inactive

What do the screens show for `O=S(=O)(N1CCCCC1)N1CCN(c2cc(Cl)ccc2Cl)CC1`?
RBBP9 inhibitor: inactive; eIF4E 4G PPI: inactive; EBV gp42 block: inactive; WT yeast gro inh: 73.6; NCF1 inh: inactive; 14-3-3 Bad inh: inactive

Results for Cc1ccc(CSCC(=O)NCc2ccco2)cc1 ?
RBBP9 inhibitor: inactive; eIF4E 4G PPI: inactive; EBV gp42 block: inactive; WT yeast gro inh: inactive; NCF1 inh: inactive; 14-3-3 Bad inh: 89

What do the screens show for `Cc1ccc(-n2nnnc2-c2ccco2)cc1`?
RBBP9 inhibitor: inactive; eIF4E 4G PPI: inactive; EBV gp42 block: inactive; WT yeast gro inh: inactive; NCF1 inh: inactive; 14-3-3 Bad inh: inactive

What do the screens show for `FC(F)(F)c1ccc(N2CCOCC2)c(NC2=NCCCCC2)c1`?
RBBP9 inhibitor: inactive; eIF4E 4G PPI: inactive; EBV gp42 block: inactive; WT yeast gro inh: inactive; NCF1 inh: inactive; 14-3-3 Bad inh: 82

What do the screens show for `CCOC(=O)C1CCCN(c2c(NCCc3ccc(Cl)cc3)c(=O)c2=O)C1` (configuration not stated)?
RBBP9 inhibitor: inactive; eIF4E 4G PPI: inactive; EBV gp42 block: inactive; NCF1 inh: inactive; 14-3-3 Bad inh: inactive

Results for COc1ccc(Cl)cc1NC(=S)NCCSc1ccc(C)cc1 ?
RBBP9 inhibitor: inactive; eIF4E 4G PPI: inactive; EBV gp42 block: inactive; WT yeast gro inh: 78; NCF1 inh: inactive; 14-3-3 Bad inh: inactive

What do the screens show for `CCCCCOC(=O)c1ccc(NC(=O)c2ccco2)cc1`?
RBBP9 inhibitor: inactive; eIF4E 4G PPI: inactive; EBV gp42 block: inactive; WT yeast gro inh: 70; NCF1 inh: inactive; 14-3-3 Bad inh: inactive

Results for COC(=O)C(NC(=O)CNS(=O)(=O)c1ccc(Br)cc1)c1ccccc1 (configuration not stated) ?
RBBP9 inhibitor: inactive; eIF4E 4G PPI: inactive; EBV gp42 block: inactive; WT yeast gro inh: inactive; NCF1 inh: inactive; 14-3-3 Bad inh: inactive

What do the screens show for `CCOc1ccc(S(=O)(=O)N2CCN(C(=O)c3cc4c(s3)CCCC4)CC2)cc1`?
RBBP9 inhibitor: inactive; eIF4E 4G PPI: inactive; EBV gp42 block: inactive; WT yeast gro inh: 62.7; NCF1 inh: inactive; 14-3-3 Bad inh: inactive

Results for CCc1nc(OCCN(CC)CC)c2oc3ccccc3c2n1 ?
RBBP9 inhibitor: inactive; eIF4E 4G PPI: inactive; EBV gp42 block: inactive; WT yeast gro inh: inactive; NCF1 inh: inactive; 14-3-3 Bad inh: 79.7

Results for CCC(C)C(NC(N)=O)C(=O)Nc1ccc(OCc2ccccc2)cc1 (configuration not stated) ?
RBBP9 inhibitor: inactive; eIF4E 4G PPI: inactive; EBV gp42 block: inactive; NCF1 inh: inactive; 14-3-3 Bad inh: inactive

How did O=C(CSc1cccc[n+]1[O-])Nc1ccc(C(F)(F)F)cc1[N+](=O)[O-] do in these assays?
RBBP9 inhibitor: inactive; eIF4E 4G PPI: inactive; EBV gp42 block: inactive; WT yeast gro inh: inactive; NCF1 inh: inactive; 14-3-3 Bad inh: inactive

How did CC(C)(C)C(=O)Nc1ccc(-c2cc3cc(Cl)ccc3o2)cc1 do in these assays?
RBBP9 inhibitor: inactive; eIF4E 4G PPI: inactive; EBV gp42 block: inactive; NCF1 inh: inactive; 14-3-3 Bad inh: inactive

How did Cc1nc(SCC(=O)NC(=O)NCCC(C)C)c2c(-c3cccs3)csc2n1 do in these assays?
RBBP9 inhibitor: inactive; eIF4E 4G PPI: inactive; EBV gp42 block: inactive; WT yeast gro inh: inactive; NCF1 inh: inactive; 14-3-3 Bad inh: inactive

How did CC(=O)Nc1ccc(S(=O)(=O)NCC(=O)OCC(=O)N2CCc3ccccc32)cc1 do in these assays?
RBBP9 inhibitor: inactive; eIF4E 4G PPI: inactive; EBV gp42 block: inactive; WT yeast gro inh: 62; NCF1 inh: inactive; 14-3-3 Bad inh: inactive

How did O=C(O)c1cc([N+](=O)[O-])ccc1NCCO do in these assays?
RBBP9 inhibitor: inactive; eIF4E 4G PPI: inactive; EBV gp42 block: inactive; WT yeast gro inh: inactive; NCF1 inh: inactive; 14-3-3 Bad inh: inactive

How did CCN(CC)S(=O)(=O)c1cccc(C(=O)NCCCn2ccnc2)c1 do in these assays?
RBBP9 inhibitor: inactive; eIF4E 4G PPI: inactive; EBV gp42 block: inactive; NCF1 inh: inactive; 14-3-3 Bad inh: inactive

How did CN1CCN(C2=CC(=O)OC23CCCCC3)CC1 do in these assays?
RBBP9 inhibitor: inactive; eIF4E 4G PPI: 84.1; EBV gp42 block: inactive; WT yeast gro inh: inactive; NCF1 inh: inactive; 14-3-3 Bad inh: inactive

What do the screens show for `Cc1ccc(NC(=O)CCC(=O)NNC(=O)c2ccccc2)c(C)c1`?
RBBP9 inhibitor: inactive; eIF4E 4G PPI: inactive; EBV gp42 block: inactive; WT yeast gro inh: inactive; NCF1 inh: inactive; 14-3-3 Bad inh: inactive

Results for c1ccc(-c2csc(N3CCN(c4ccccn4)CC3)n2)cc1 ?
RBBP9 inhibitor: inactive; eIF4E 4G PPI: inactive; EBV gp42 block: inactive; WT yeast gro inh: 62.8; NCF1 inh: inactive; 14-3-3 Bad inh: inactive

Results for COc1ccc(-c2noc(CSc3nnc(Cc4ccccc4)n3-c3ccc(Cl)cc3)n2)cc1 ?
RBBP9 inhibitor: inactive; eIF4E 4G PPI: inactive; EBV gp42 block: inactive; WT yeast gro inh: 60.3; NCF1 inh: inactive; 14-3-3 Bad inh: inactive

How did COc1cc(/C=C2\SC(=O)N(Cc3ccc(F)cc3)C2=O)cc([N+](=O)[O-])c1O do in these assays?
RBBP9 inhibitor: inactive; eIF4E 4G PPI: inactive; EBV gp42 block: 58; WT yeast gro inh: 62; NCF1 inh: inactive; 14-3-3 Bad inh: inactive

Assay outcomes from PubChem.
